Source: ChEMBL document CHEMBL4368875, “Towards identifying potent new hits for glioblastoma” (Medchemcomm, 2018)

Tests used:
[1] = Antiproliferative activity against human IN1760 cells after 72 hrs by sulforhodamine B assay; format: functional, cell-based; details: IN1760, 72 h
Procedure, shortened: (§1)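 Short-term cultures derived from about 10mg of adult GBM biopsy tissue, used at passages 10 to 14. Grown in Hams F10 with 10% foetal calf serum at 37 °C without CO₂. Seeded at 3000 cells per well, then grown 48 h to exponential phase. Treated 72 h with serial dilutions from DMSO stocks. SRB read-out at 560nm. EC50 from a variable-slope sigmoidal dose-response fit.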

[2] = system: U-251; experiment: Antiproliferative activity against human U251MG cells after 72 hrs by sulforhodamine B assay; format: functional, cell-based; details: U-251, 72 h
Procedure, shortened: (§2)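 Established GBM lines grown under conditions similar to the short-term cultures (Hams F10, 10% foetal calf serum, 37 °C, no CO₂). Seeded at 3000 cells per well and grown 48 h to exponential phase. Exposed 72 h to serial dilutions from DMSO stocks. Fixed in 10% TCA, stained with 0.4% SRB in 1% acetic acid, dye dissolved in 10mM Tris, absorbance 560nm. EC50 by non-linear variable-slope fit.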

[3] = Antiproliferative activity against human IN1528 cells after 72 hrs by sulforhodamine B assay; format: functional, cell-based; details: IN1528, 72 h; procedure, shortened: as §1
[4] = Antiproliferative activity against human IN1472 cells after 72 hrs by sulforhodamine B assay; format: functional, cell-based; details: IN1472, 72 h; procedure, shortened: as §1
[5] = system: U-87 MG; experiment: Antiproliferative activity against human U87MG cells after 72 hrs by sulforhodamine B assay; format: functional, cell-based, U-87MG ATCC; procedure, shortened: as §2
[6] = Solubility of the compound in DMSO at >1250 uM; format: physicochemical

Structure (SMILES)	EC50 [2] [µM]	EC50 [5] [µM]	solubility [6]	EC50 [1] [µM]	EC50 [3] [µM]	EC50 [4] [mM]
NC(=O)c1ccccc1O [SALICYLAMIDE]	1200	760		> 4000	793	1.39
Oc1ccccc1-c1nc2ccccc2[nH]1	23			36	25	
Cc1c(O)ccc(O)c1C	17					
Oc1ccc(O)cc1 [HYDROQUINONE]	57					
Oc1ccc(-c2ccccc2)cc1	102			81	85	
Oc1ccccc1-c1ccc2ccccc2c1	92	48		> 1000	104	
Cc1ccccc1O [ORTHOCRESOL]	1560	664		> 4000	744	1.44
Oc1ccccc1-c1cc2ccccc2[nH]1 [2-(2'-HYDROXYPHENYL)-1H-INDOLE]	130	126		185	99	> 0.625
Oc1ccccc1-c1ccccc1 [2-PHENYLPHENOL]	372			236	361	
Oc1ccccc1-c1nc2ccccc2o1	2260	52		> 2500		
O=[N+]([O-])c1ccccc1O [NITROPHENOLATE]	1250	888		> 4000	890	
Oc1ccccc1 [PHENOL]	1230	834		> 4000	747	1.73
CC(=O)Oc1ccccc1C(=O)O [ASPIRIN]	1340	723		> 4000	787	1.41

Further lines, with some results ahead:

EC50 [2] [µM]	EC50 [5] [µM]	solubility [6]	Structure (SMILES)	EC50 [1] [µM]	EC50 [3] [µM]	EC50 [4] [mM]
> 625	> 625		c1ccc2[nH]ccc2c1 [INDOLE]	> 625	> 625	> 0.625
38			CCCCCCC(=O)Oc1ccccc1-c1cc2ccccc2[nH]1		29	
	> 625		COc1ccccc1-c1cc2ccccc2[nH]1 [2-(2'-METHOXYPHENYL)-1H-INDOLE]			
39			O=C(Oc1ccccc1-c1cc2ccccc2[nH]1)c1ccccc1		38	
328	257		Nc1ccccc1-c1cc2ccccc2[nH]1		153	0.155
95			Oc1ccccc1-c1c[nH]c2ccccc12	231	120	
> 625	> 625		c1ccc(-c2cc3ccccc3[nH]2)cc1 [2-PHENYL-1H-INDOLE]	> 625	> 625	> 0.625
> 1250	> 1250	Insoluble	Oc1ccccc1-c1nc2ccccc2s1	> 1250	> 1250	> 1.25
916			O=C1c2ccccc2C(=O)N1c1ccccc1O	1080	744	
1140	492		COc1ccccc1O [GUAIACOL]	> 4000	813	2.02
21			Cc1ccc(O)c(-c2cc3ccccc3[nH]2)c1	32	29	
31			CC(=O)Oc1ccccc1-c1cc2ccccc2[nH]1		80	
304			Oc1ccccc1OCc1ccccc1	371	193	
